Activity calls are given as the source filed them.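 The calls were made as follows: active = mean EC50 of 20 µM or lower; inactive = the rest.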
Target: CHO-CHOP luciferase reporter, UPR apoptotic arm activation
Experiment: CHOP luciferase reporter activation in CHO cells – cell-based, CHO-CHOP line, luminescence, set 2, SAR follow-up (AID 588594)
Procedure, shortened: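 Assay system: CHO cells, stable CHOP luciferase reporter | Amount: 500 cells/well | Incubation: Seeding 16-18 h before compounds, 6 h exposure at 37 °C | Detection: Luminescence after Steady-Glo luciferase reagent addition | Controls: High tunicamycin 10 µg/mL, low DMSO alone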

SMILES | EC50
Cn1c([N+](=O)[O-])cnc1C(=O)Nc1ccc(S(=O)(=O)N2CCC(C)(C)CC2)cc1 | > 77.5 µM (inactive)
O=C(Nc1ccc(S(=O)(=O)N2CCC(Cl)CC2)cc1)c1ccc([N+](=O)[O-])o1 | 0.739 µM
CC1CN(S(=O)(=O)c2ccc(NC(=O)c3ccc([N+](=O)[O-])o3)cc2)CC(C)O1 (stereo not drawn) | 1.36 µM
CC1(C)CCN(S(=O)(=O)c2ccc(NC(=O)c3cccc([N+](=O)[O-])c3)cc2)CC1 | > 80 µM (inactive)
O=C(Nc1nc2cc(F)c(F)cc2s1)c1ccccn1 | 8.28 µM
O=C(Nc1nc2ccc(C(F)(F)F)cc2s1)c1ccccn1 | 4.68 µM
O=C(Nc1ccc(S(=O)(=O)C2CCOCC2)cc1)c1ccc([N+](=O)[O-])o1 | 1.19 µM
O=C(Nc1nc2c(F)c(F)ccc2s1)c1ccccn1 | 9.88 µM
CC(C)(C)C1CCN(S(=O)(=O)c2ccc(NC(=O)c3ccc([N+](=O)[O-])o3)cc2)CC1 | 0.676 µM
O=C(Nc1ccc(S(=O)(=O)N2CCC3(CCCCC3)CC2)cc1)c1ccc([N+](=O)[O-])o1 | 0.732 µM
O=C(Nc1nc2cccc(F)c2s1)c1ccccn1 | 7 µM
O=C(Nc1nc2c(F)ccc(F)c2s1)c1ccccn1 | 6.65 µM
CC1(C)CCN(S(=O)(=O)c2ccc(NC(=O)c3ccc(C(F)(F)F)o3)cc2)CC1 | > 80 µM (inactive)
O=C(Nc1ccc(S(=O)(=O)N2CCC(F)CC2)cc1)c1ccc([N+](=O)[O-])o1 | 0.774 µM
O=C(Nc1nc2ccc(F)c(F)c2s1)c1ccccn1 | 5.59 µM
O=C(Nc1nc2ccc(Cl)cc2s1)c1ccccn1 | 5.99 µM
O=C(Nc1nc2cc(F)cc(F)c2s1)c1ccccn1 | 6.87 µM
O=C(Nc1nc2cc(F)ccc2s1)c1ccccn1 | 7.13 µM
